The source made the active and inactive calls. No cut-off for these calls is given here.
Legend:
IMR-32 = experiment: Cytotoxicity against human IMR32 cells assessed as reduction in cell viability after 48 hrs by EZ4U Non-radioactive cell proliferation assay; type: cell-based; conditions: IMR-32, 48 h
In short: (§1)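 IMR-32 cells (2×10^4/well) or HEK-293 cells (1.5×10^4/well) in DMEM with 10% FBS were preincubated 24 h at 37 °C, 5% CO2. Compounds from 25 mM DMSO stocks were added at final 0.01–250 μM, with DMSO ≤1%. After 48 h, EZ4U label was added for 5 h and absorbance read at 492 nm.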

Mus musculus [1] = experiment: Neurotoxicity in CF-1 albino mouse at 30 mg/kg, ip after 4 hrs by rotarod test; type: toxicity, organism-based; conditions: in vivo
In short: (§2)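 Male CF-1 mice were dosed i.p. with compound suspended in 0.5% methylcellulose (30, 100 or 300 mg/kg). Neurotoxicity was scored by rotarod 0.5 h and 4 h after dosing, as animals showing toxicity/animals tested. Type of toxicity was noted, e.g. inability to grasp the rod, tremors, death.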

Mus musculus [2] = experiment: Anticonvulsant activity in CF-1 albino mouse assessed as protection against subcutaneous pentetrazole-induced seizures at 30 mg/kg, ip after 0.5 hrs; type: functional, organism-based
Mus musculus [3] = experiment: Neurotoxicity in CF-1 albino mouse at 100 mg/kg, ip after 4 hrs by rotarod test; type: toxicity, organism-based; conditions: in vivo; in short: as §2
Histamine H3 receptor [4] = molecular target: T1, Histamine H3 receptor (Homo sapiens, UniProt Q9Y5N1); experiment: Displacement of [125I]Iodoproxyfan from recombinant human histamine H3 receptor expressed in CHOK1 cell membranes after 90 mins
T1 sequence (Q9Y5N1 whole entry): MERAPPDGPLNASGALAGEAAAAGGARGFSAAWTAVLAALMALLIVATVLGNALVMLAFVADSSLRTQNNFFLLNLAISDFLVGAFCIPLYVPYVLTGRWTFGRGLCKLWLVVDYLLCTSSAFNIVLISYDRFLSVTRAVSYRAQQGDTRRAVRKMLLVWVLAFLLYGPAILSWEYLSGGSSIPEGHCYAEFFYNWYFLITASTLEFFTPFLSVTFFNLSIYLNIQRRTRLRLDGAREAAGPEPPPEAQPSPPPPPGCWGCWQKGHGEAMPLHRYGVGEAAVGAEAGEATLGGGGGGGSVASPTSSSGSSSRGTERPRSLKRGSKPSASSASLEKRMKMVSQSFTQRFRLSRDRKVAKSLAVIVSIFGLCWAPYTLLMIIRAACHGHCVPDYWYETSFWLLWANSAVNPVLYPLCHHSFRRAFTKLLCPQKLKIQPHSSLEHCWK
In short: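 Membranes of CHO-K1 cells expressing hH3R were incubated 90 min at 25 °C, shaken at 250 rpm, with [125I]iodoproxyfan (16–50 pM) and test compound. Nonspecific binding was defined with 1 μM imetit. Separation by filtration on PEI-treated GF/B filters. Ki obtained from IC50 by Cheng-Prusoff.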

Mus musculus [5] = experiment: Anticonvulsant activity in CF-1 albino mouse assessed as protection against maximal electroshock-induced seizures at 100 mg/kg, ip after 4 hrs; type: functional, organism-based
In short: (§3)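 Male CF-1 albino mice received compound i.p. as a suspension in 0.5% methylcellulose (30, 100 or 300 mg/kg). Maximal electroshock seizure test read 0.5 h and 4 h after dosing. Result given as animals protected/animals tested.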

[6] = Lipophilicity of compound by RP-TLC analysis; type: physicochemical; conditions: methanol:acetic acid:water
In short: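 Reversed-phase TLC on RP-18 plates with methanol:acetic acid:water mobile phase (acid constant at 10%, methanol 85–55% in 5% steps). Spots visualised with iodine. RM values were derived from Rf and extrapolated to zero methanol to give RM0.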

Mus musculus [7] = experiment: Anticonvulsant activity in CF-1 albino mouse assessed as protection against subcutaneous pentetrazole-induced seizures at 30 mg/kg, ip after 4 hrs; type: functional, organism-based
Mus musculus [8] = experiment: Neurotoxicity in CF-1 albino mouse assessed as death at 300 mg/kg, ip after 0.5 hrs by rotarod test; conditions: in vivo
Mus musculus [9] = experiment: Anticonvulsant activity in CF-1 albino mouse assessed as protection against maximal electroshock-induced seizures at 30 mg/kg, ip after 0.5 hrs; type: functional, organism-based; in short: as §3
Mus musculus [10] = experiment: Anticonvulsant activity in CF-1 albino mouse assessed as protection against maximal electroshock-induced seizures at 100 mg/kg, ip after 0.5 hrs; type: functional, organism-based; in short: as §3
Mus musculus [11] = experiment: Anticonvulsant activity in CF-1 albino mouse assessed as protection against subcutaneous pentetrazole-induced seizures at 100 mg/kg, ip after 4 hrs; type: functional, organism-based
Mus musculus [12] = experiment: Anticonvulsant activity in CF-1 albino mouse assessed as protection against subcutaneous pentetrazole-induced seizures at 100 mg/kg, ip after 0.5 hrs; type: functional, organism-based
Mus musculus [13] = experiment: Neurotoxicity in CF-1 albino mouse assessed as unable to grasp at 100 mg/kg, ip after 0.5 hrs by rotarod test; type: toxicity, organism-based; conditions: in vivo
In short: (§4)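 Anticonvulsant Screening Program (NINDS) Phase 1 neurotoxicity screen in male albino CF-1 mice. Compounds were given i.p. as suspensions in 0.5% methylcellulose at 30, 100 and/or 300 mg/kg, and animals were observed 0.5 h and 4 h after dosing. The rotarod test was scored as number of animals showing toxicity over number tested, with the kind of toxicity recorded: inability to grasp rotorod, death, diarrhea, continuous seizure activity, loss of righting reflex, myoclonic jerks or tremors.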

Mus musculus [14] = experiment: Anticonvulsant activity in CF-1 albino mouse assessed as protection against maximal electroshock-induced seizures at 30 mg/kg, ip after 4 hrs; type: functional, organism-based; in short: as §3
[15] = Safety index, ratio of compound IC50 to doxorubicin IC50 for HEK293 cells after 48 hrs by EZ4U non-radioactive cell proliferation assay; type: ADME, cell-based; conditions: human, read-out: Ratio IC50
HEK293 = experiment: Cytotoxicity against HEK293 cells assessed as reduction in cell viability after 48 hrs by EZ4U Non-radioactive cell proliferation assay; type: cell-based; conditions: Homo sapiens, HEK293, 48 h; in short: as §1
CYP3A4 = CYP3A4 (Homo sapiens, UniProt P08684); experiment: Activation of recombinant human CYP3A4 using Luciferin-BE as substrate at 25 uM in presence of NADPH by P450-Glo luminescence assay relative to control; type: ADME; conditions: recombinant human CYP3A4, probe Luciferin-PPXE, in the assay text read “Luciferin-PPXE” for “Luciferin-BE”, read-out: Activity
Sequence of CYP3A4 (P08684 whole entry): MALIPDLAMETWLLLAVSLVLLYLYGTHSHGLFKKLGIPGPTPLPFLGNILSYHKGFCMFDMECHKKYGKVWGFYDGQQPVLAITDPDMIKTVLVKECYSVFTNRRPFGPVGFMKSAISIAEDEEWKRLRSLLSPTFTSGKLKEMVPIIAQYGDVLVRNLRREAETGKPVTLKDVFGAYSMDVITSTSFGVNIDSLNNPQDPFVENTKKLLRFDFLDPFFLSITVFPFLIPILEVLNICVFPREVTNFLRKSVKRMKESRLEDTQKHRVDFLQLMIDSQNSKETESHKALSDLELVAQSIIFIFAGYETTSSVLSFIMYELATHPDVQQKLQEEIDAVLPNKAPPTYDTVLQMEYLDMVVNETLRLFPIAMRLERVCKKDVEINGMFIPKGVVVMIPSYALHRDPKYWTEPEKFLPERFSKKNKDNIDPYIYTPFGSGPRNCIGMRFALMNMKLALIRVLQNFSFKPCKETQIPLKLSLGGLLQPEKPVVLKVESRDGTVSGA
In short: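 Recombinant human CYP3A4 P450-Glo luminescence assay: enzyme converts luciferin substrate to D-luciferin, then firefly luciferase is added and light output read as a measure of CYP3A4 activity. Final ligand concentrations 0.025–25 μM.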

Histamine H3 receptor [16] = molecular target: T1, Histamine H3 receptor; experiment: Antagonist activity at recombinant human histamine H3 receptor expressed in HEK293 cells assessed as inhibition of forskolin-stimulated intracellular cAMP accumulation after 30 mins by TR-FRET TR-FRET assay; type: functional, cell-based
In short: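 TR-FRET cAMP immunoassay in HEK293 cells stably expressing hH3R, 300 cells/well. (R)-α-methylhistamine (15 nM), forskolin (10 μM) and antagonist (0.1 nM–10 μM) added together. Stimulation 30 min at room temperature, then Eu-cAMP tracer and ULight anti-cAMP antibody added for 1 h. Mean of three experiments, each in triplicate.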

[17] = Safety index, ratio of compound IC50 to doxorubicin IC50 for human IMR32 cells after 48 hrs by EZ4U Non-radioactive cell proliferation assay; type: ADME, cell-based; conditions: IMR-32 cells, read-out: Ratio IC50
Histamine H3 receptor [18] = molecular target: T1, Histamine H3 receptor; experiment: Displacement of [3H]Nalpha-Methylhistamine from recombinant human histamine H3 receptor expressed in HEK293 cell membranes after 90 mins by liquid scintillation counting analysis
Rattus norvegicus = experiment: Anticonvulsant activity in albino Sprague-Dawley rat assessed as protection against maximal electroshock-induced seizures at 30 mg/kg, po after 0.5 to 4 hrs; type: functional, organism-based
In short: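 Male Sprague-Dawley rats, four per group, were given compound orally at a fixed 30 mg/kg in 0.5% methylcellulose suspension. Maximal electroshock test was read at 0.5 h and 4 h.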

Mus musculus [19] = experiment: Neurotoxicity in CF-1 albino mouse assessed as death at 100 mg/kg, ip after 4 hrs by rotarod test; type: toxicity, organism-based; conditions: in vivo; in short: as §4
Mus musculus [20] = experiment: Neurotoxicity in CF-1 albino mouse assessed as death at 300 mg/kg, ip after 0.5 hrs by rotarod test; type: toxicity, organism-based; conditions: in vivo; in short: as §4
Mus musculus [21] = experiment: Anticonvulsant activity in CF-1 albino mouse assessed as protection against maximal electroshock-induced seizures at 300 mg/kg, ip after 0.5 hrs; type: functional, organism-based; in short: as §3

| SMILES | IC50 (IMR-32) [nM] | Activity (Mus musculus [1]) | Activity (Mus musculus [2]) | Ki (Histamine H3 receptor [4]) [nM] | Activity (Mus musculus [5]) | Rm [6] | Activity (Mus musculus [7]) | Activity (Mus musculus [9]) | Activity (Mus musculus [10]) | Activity (Mus musculus [11]) | Activity (Mus musculus [12]) | Activity (Mus musculus [14]) | also measured |
| --- | --- | --- | --- | --- | --- | --- | --- | --- | --- | --- | --- | --- | --- |
| COc1cccc2c1C(=O)c1c(O)c3c(c(O)c1C2=O)C[C@@](O)(C(=O)CO)C[C@@H]3O[C@H]1C[C@H](N)[C@H](O)[C@H](C)O1 [DOXORUBICIN] | 5.1 |  |  |  |  |  |  |  |  |  |  |  |  |
| CCC(C)(C)c1ccc(OCCCCCCN2CCCCC2)cc1.O=C(O)C(=O)O |  | Non-Toxic | inactive | 46.5 | Active | 2.456 | inactive | inactive | Active | inactive | inactive | inactive | Activity (Mus musculus [3]): Non-Toxic; Activity (Mus musculus [8]): Toxic; Activity (Mus musculus [13]): Toxic |
| CCC(C)(C)c1ccc(OCCCCCCCN2CCC(C)CC2)cc1.O=C(O)C(=O)O |  | Non-Toxic | inactive | 64.4 | Active |  | inactive | inactive | Active | inactive | inactive | inactive |  |
| CCC(C)(C)c1ccc(OCCCCCN2CCCCC2)cc1.O=C(O)C(=O)O | 72700 | Non-Toxic | inactive | 8.8 | inactive | 2.172 | inactive | inactive |  | inactive | inactive | inactive | Activity (Mus musculus [3]): Non-Toxic; selectivity ratio at 48 h [15]: 50 to 90; IC50 (HEK293): 41200 nM; activity at 25 µM (CYP3A4): 21%; EC50 (Histamine H3 receptor [16]): 157 nM; selectivity ratio at 48 h [17]: > 1000 |
| CCC(C)(C)c1ccc(OCCCCCN2CCCC(C)C2)cc1.O=C(O)C(=O)O (stereo not given) | 30900 | Non-Toxic | inactive | 13.6 | Active | 2.342 | inactive | inactive |  | inactive | inactive | inactive | selectivity ratio at 48 h [15]: 50 to 90; IC50 (HEK293): 25100 nM; activity at 25 µM (CYP3A4): 52%; EC50 (Histamine H3 receptor [16]): 164 nM; selectivity ratio at 48 h [17]: > 1000 |
| CCC(C)(C)c1ccc(OCCCCCCCCN2CCCCCC2)cc1.O=C(O)C(=O)O |  |  |  | 182 |  | 3.384 |  |  |  |  |  |  |  |
| CCC(C)(C)c1ccc(OCCCCCCCCN2CCCCC2)cc1.O=C(O)C(=O)O |  |  |  | 326 |  | 3.075 |  |  |  |  |  |  |  |
| CCC(C)(C)c1ccc(OCCCCN2CCCC(C)C2)cc1.O=C(O)C(=O)O (stereo not given) |  | Non-Toxic | inactive |  | Active | 2.294 | inactive | Active | Active | inactive |  | inactive | Ki (Histamine H3 receptor [18]): 46 nM; Activity (Rattus norvegicus): inactive; Activity (Mus musculus [19]): Toxic; Activity (Mus musculus [13]): Toxic; Activity (Mus musculus [20]): Toxic |
| CCC(C)(C)c1ccc(OCCCCCN2CCC(C)CC2)cc1 | 27900 |  |  | 23.4 |  |  |  |  |  |  |  |  | selectivity ratio at 48 h [15]: 50 to 90; IC50 (HEK293): 37100 nM; activity at 25 µM (CYP3A4): 325%; selectivity ratio at 48 h [17]: > 1000 |
| CCC(C)(C)c1ccc(OCCCCCCN2CCC(C)CC2)cc1.O=C(O)C(=O)O |  | Non-Toxic | inactive | 60.5 | Active |  | inactive | Active | Active | inactive | inactive | Active | Activity (Mus musculus [21]): Active; Activity (Mus musculus [8]): Toxic |
| CCC(C)(C)c1ccc(OCCCCCCCN2CCCCCC2)cc1.O=C(O)C(=O)O |  |  |  | 128 |  | 2.926 |  |  |  |  |  |  |  |
| CCC(C)(C)c1ccc(OCCCCN2CCCCC2)cc1.O=C(O)C(=O)O |  | Non-Toxic | inactive |  |  | 1.883 | inactive | Active | Active | inactive | inactive | inactive | Activity (Mus musculus [3]): Non-Toxic; Ki (Histamine H3 receptor [18]): 140 nM; Activity (Rattus norvegicus): inactive; Activity (Mus musculus [13]): Toxic; Activity (Mus musculus [20]): Toxic |

Source: ChEMBL document CHEMBL4219023, “Synthesis and biological activity of novel tert-amylphenoxyalkyl (homo)piperidine derivatives as histamine H3R ligands” (Bioorg Med Chem, 2017)
